ChEMBL document CHEMBL1158122, “Anti-inflammatory, anti-tumor-promoting, and cytotoxic activities of constituents of marigold (Calendula officinalis) flowers” (J Nat Prod, 2006)

Key:
[1] = Cytotoxicity against human Raji cells assessed as cell viability at 1000 molar ratio; type: cell-based; conditions: read-out: Activity
Method in brief: (§1)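 Raji cells were treated with 32 pmol TPA to induce EBV early antigen activation. The test agent was added at 10, 100, 500 or 1000 mol ratio relative to TPA, and Raji cell viability was measured alongside EA activation.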

Raji [2] = experiment: Inhibition of TPA-induced EBV-early antigen activation in human Raji cells at 10 molar ratio relative to TPA; type: cell-based; set-up: scale not given: the % may be the effect or the level left; conditions: human gammaherpesvirus 4
Raji [3] = experiment: Inhibition of TPA-induced EBV-early antigen activation in human Raji cells at 500 molar ratio relative to TPA; type: cell-based; set-up: scale not given: the % may be the effect or the level left; conditions: human gammaherpesvirus 4
[4] = Cytotoxicity against human Raji cells assessed as cell viability at 100 molar ratio; type: cell-based; conditions: read-out: Activity; method in brief: as §1
Mus musculus = experiment: Antiinflammatory activity against TPA-induced ear edema in mouse; type: functional
Method in brief: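 Specific-pathogen-free female ICR mice were housed five per cage at 24 ± 2 °C. Inflammation was induced on the ear with TPA at 1 µg/ear, and the test agent was applied per ear. Ear edema inhibition was expressed as ID50 in mg per ear.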

[5] = Cytotoxicity against human Raji cells assessed as cell viability at 500 molar ratio; type: cell-based; conditions: read-out: Activity; method in brief: as §1
Raji [6] = experiment: Inhibition of TPA-induced EBV-early antigen activation in human Raji cells at 1000 molar ratio relative to TPA; type: cell-based; set-up: scale not given: the % may be the effect or the level left; conditions: human gammaherpesvirus 4
Raji [7] = experiment: Inhibition of TPA-induced EBV-early antigen activation in human Raji cells at 100 molar ratio relative to TPA; type: cell-based; set-up: scale not given: the % may be the effect or the level left; conditions: human gammaherpesvirus 4
[8] = Inhibition of TPA-induced EBV-early antigen activation in human Raji cells relative to TPA; type: cell-based, human gammaherpesvirus 4
[9] = Cytotoxicity against human Raji cells assessed as cell viability at 10 molar ratio; type: cell-based; conditions: read-out: Activity; method in brief: as §1

IC50 [8] [molar ratio]	Compound	viability at 1000 molar ratio [1] [%]	Activity (Raji [2]) [%]	Activity (Raji [3]) [%]	viability at 100 molar ratio [4] [%]	ID50 (Mus musculus) [mg]	viability at 500 molar ratio [5] [%]	Activity (Raji [6]) [%]	Activity (Raji [7]) [%]	viability at 10 molar ratio [9] [%]
397	CC1=C(/C=C/C(C)=C/C=C/C(C)=C/C=C/C=C(C)/C=C/C=C(C)/C=C/C2=C(C)CCCC2(C)C)C(C)(C)CCC1 [BETA CAROTENE]		100		> 80		> 80	8.6		> 80
574	COc1cc(-c2oc3cc(O)cc(O)c3c(=O)c2O[C@@H]2O[C@H](CO)[C@@H](O)[C@H](O)[C@H]2O[C@@H]2O[C@@H](C)[C@H](O)[C@@H](O)[C@H]2O)ccc1O	70	100	60	> 80		> 80	14.1	81.1	> 80
592	COc1cc(-c2oc3cc(O)cc(O)c3c(=O)c2O[C@@H]2O[C@H](CO[C@@H]3O[C@@H](C)[C@H](O)[C@@H](O)[C@H]3O)[C@@H](O)[C@H](O)[C@H]2O[C@@H]2O[C@@H](C)[C@H](O)[C@@H](O)[C@H]2O)ccc1O	70	100	64.8	> 80		> 80	19.6	86	> 80
585	COc1cc(-c2oc3cc(O)cc(O)c3c(=O)c2O[C@@H]2O[C@H](CO[C@@H]3O[C@@H](C)[C@H](O)[C@@H](O)[C@H]3O)[C@@H](O)[C@H](O)[C@H]2O)ccc1O [NARCISSIN]	70	100	62.4	> 80		> 80	16.3	84.3	> 80

The remaining lines, values behind:

Compound	IC50 [8] [molar ratio]	viability at 1000 molar ratio [1] [%]	Activity (Raji [2]) [%]	Activity (Raji [3]) [%]	viability at 100 molar ratio [4] [%]	ID50 (Mus musculus) [mg]	viability at 500 molar ratio [5] [%]	Activity (Raji [6]) [%]	Activity (Raji [7]) [%]	viability at 10 molar ratio [9] [%]
CC1(C)CC[C@]2(C(=O)O[C@@H]3O[C@H](CO)[C@@H](O)[C@H](O)[C@H]3O)CC[C@]3(C)C(=CC[C@@H]4[C@@]5(C)CC[C@H](O[C@@H]6O[C@H](C(=O)O)[C@@H](O)[C@H](O[C@@H]7O[C@H](CO)[C@H](O)[C@H](O)[C@H]7O)[C@H]6O[C@@H]6O[C@H](CO)[C@@H](O)[C@H](O)[C@H]6O)C(C)(C)[C@@H]5CC[C@]43C)[C@@H]2C1 [CALENDULAGYCOSIDE A]	484	70	75.3	52.3	> 80	0.32	> 80	15.8	75.3	> 80
C[C@]12CCC(=O)C=C1CC[C@@H]1[C@@H]2[C@@H](O)C[C@@]2(C)[C@H]1CC[C@]2(O)C(=O)CO [HYDROCORTISONE]						0.03				
O=c1c(O[C@@H]2O[C@H](CO)[C@@H](O)[C@H](O)[C@H]2O)c(-c2ccc(O)c(O)c2)oc2cc(O)cc(O)c12 [ISOQUERCETIN]	570	70	100	58	> 80		> 80	14.1	78.5	> 80
C[C@@H]1O[C@@H](OC[C@H]2O[C@@H](Oc3c(-c4ccc(O)c(O)c4)oc4cc(O)cc(O)c4c3=O)[C@H](O)[C@@H](O)[C@@H]2O)[C@H](O)[C@H](O)[C@H]1O [RUTIN]	578	70	100		> 80		> 80			> 80
COc1ccc2c(c1)c(CC(=O)O)c(C)n2C(=O)c1ccc(Cl)cc1 [INDOMETHACIN]						0.3				
